Source: ChEMBL document CHEMBL3797098, “An in Vitro and in Vivo Investigation of Bivalent Ligands That Display Preferential Binding and Functional Activity for Different Melanocortin Receptor Homodimers” (J Med Chem, 2016)
Calls of active or inactive are those of the source. No cut-off for these calls is given here. Square brackets hold non-standard residues; d marks the D form. Peptide text beside a SMILES is read from it.

Experiments:
Mus musculus [1] = experiment: Effect on body weight in male 129/Sv x C57BL/6J mouse at 2.5 to 5 nmol, icv measured at 2 to 72 hrs post dose; assay type: ADME, organism-based; details: in vivo, icv_or_intrathecal
How it was run: (§1)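 Crossover design in mice aged 8 weeks with lateral-ventricle cannulas (placement validated by PYY3-36), chow ad libitum, 12-h light/dark. Single ICV injection of 1.0, 2.5 or 5.0 nmol in 3 µL saline, or saline alone, 2 h before lights out. Food intake and body weight weighed at 0, 2, 4, 6, 8, 24, 48, 72 h. One-way ANOVA with Bonferroni test versus saline.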

Mus musculus [2] = experiment: Reduction in food intake in female 129/Sv x C57BL/6J mouse at 2.5 to 5 nmol, icv measured at 48 to 72 hrs post dose; assay type: functional, organism-based; how it was run: as §1
Mus musculus [3] = experiment: Toxicity in male 129/Sv x C57BL/6J mouse assessed as drug tolerability at 2.5 and 5 nmol, icv measured at 2 to 72 hrs post dose; assay type: organism-based; details: in vivo
Mus musculus [4] = experiment: Reduction in food intake in icv dosed male 129/Sv x C57BL/6J mouse measured at 2 to 72 hrs post dose; assay type: functional, organism-based; how it was run: as §1
Mus musculus [5] = experiment: Reduction in food intake in female 129/Sv x C57BL/6J mouse at 2.5 to 5 nmol, icv measured at 24 hrs post dose; assay type: functional, organism-based; how it was run: as §1
Mus musculus [6] = experiment: Reduction in food intake in male 129/Sv x C57BL/6J mouse at 2.5 to 5 nmol, icv measured at 24 to 72 hrs post dose; assay type: functional, organism-based; how it was run: as §1
Mus musculus [7] = experiment: Reduction in food intake in male 129/Sv x C57BL/6J mouse at 2.5 to 5 nmol, icv measured at 2 to 5 hrs post dose; assay type: functional, organism-based
Mus musculus [8] = experiment: Effect on body weight in female 129/Sv x C57BL/6J mouse at 2.5 to 5 nmol, icv measured at 2 to 72 hrs post dose; assay type: ADME, organism-based; details: in vivo, icv_or_intrathecal; how it was run: as §1
Mus musculus [9] = experiment: Reduction in food intake in female 129/Sv x C57BL/6J mouse at 2.5 to 5 nmol, icv measured at 2 to 8 hrs post dose; assay type: functional, organism-based; how it was run: as §1
[10] = biological target: Melanocyte-stimulating hormone receptor (Mus musculus) (UniProt Q01727); experiment: Agonist activity at mouse MC1R expressed in HEK293 cells assessed as cAMP accumulation incubated for 2 hrs by alphascreen assay relative to Ac-His-DPhe-Arg-Trp-NH2; assay type: functional, cell-based
How it was run: (§2)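 HEK293 cells stably expressing mouse MC1R, MC3R (Flag-tagged), MC4R or MC5R, 10,000 cells/well, stimulated with ligand at 10^-13 to 10^-4 M for 2 h at room temperature in HBSS stimulation buffer with 0.5 mM IBMX, 0.1% BSA, pH 7.4. cAMP read by AlphaScreen competition after a further 2 h with donor beads.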

[11] = biological target: Melanocortin receptor 3 (Mus musculus) (UniProt P33033); experiment: Agonist activity at mouse MC3R expressed in HEK293 cells assessed as cAMP accumulation at 100 uM incubated for 2 hrs by alphascreen assay; assay type: functional, cell-based
How it was run: (§3)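 cAMP response at 100 μM in stably transfected HEK293 cells (mouse MC3R-Flag, MC4R or MC5R), expressed as % of maximal NDP-MSH signal. AlphaScreen readout after 2 h room-temperature stimulation in IBMX-containing HBSS buffer, pH 7.4. Duplicate points, at least three independent experiments.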

[12] = biological target: Melanocortin receptor 5 (Mus musculus) (UniProt P41149); experiment: Agonist activity at mouse MC5R expressed in HEK293 cells assessed as cAMP accumulation at 100 uM incubated for 2 hrs by alphascreen assay; assay type: functional, cell-based; how it was run: as §3
[13] = biological target: Melanocortin receptor 4 (Mus musculus) (UniProt P56450); experiment: Agonist activity at mouse MC4R expressed in HEK293 cells assessed as cAMP accumulation at 100 uM incubated for 2 hrs by alphascreen assay; assay type: functional, cell-based; how it was run: as §3
[14] = biological target: Melanocyte-stimulating hormone receptor (Mus musculus) (UniProt Q01727); experiment: Displacement of 125I-NDP-MSH from mouse MC1R expressed in HEK293 cells incubated for 1 hr by gamma counting analysis relative to Ac-His-DPhe-Arg-Trp-NH2; assay type: cell-based
How it was run: (§4)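 Whole HEK293 cells stably expressing mouse MC1R or MC4R, grown to 90-100% confluency, incubated 1 h at 37°C in DMEM/0.1% BSA with 125I-NDP-MSH (100,000 cpm/well) and unlabeled ligand at 10^-12 to 10^-4 M. After one wash, cells lysed with NaOH/Triton X-100 and gamma counted. Nonspecific binding defined with 10^-6 M NDP-MSH.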

[15] = biological target: Melanocortin receptor 5 (Mus musculus) (UniProt P41149); experiment: Agonist activity at mouse MC5R expressed in HEK293 cells assessed as cAMP accumulation incubated for 2 hrs by alphascreen assay relative to Ac-His-DPhe-Arg-Trp-NH2; assay type: functional, cell-based; how it was run: as §2
[16] = biological target: Melanocortin receptor 4 (Mus musculus) (UniProt P56450); experiment: Agonist activity at mouse MC4R expressed in HEK293 cells assessed as cAMP accumulation incubated for 2 hrs by alphascreen assay relative to Ac-His-DPhe-Arg-Trp-NH2; assay type: functional, cell-based; how it was run: as §2
[17] = biological target: Melanocortin receptor 3 (Mus musculus) (UniProt P33033); experiment: Displacement of 125I-NDP-MSH from mouse MC3R expressed in HEK293 cells at 100 uM incubated for 1 hr by gamma counting analysis; assay type: cell-based
How it was run: (§5)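 Mouse MC3R-Flag transiently transfected into HEK293 cells using FuGene6 two days before assay. Cells exposed 1 h at 37°C to 125I-NDP-MSH (100,000 cpm/well) plus competitor at 10^-12 to 10^-4 M in DMEM/0.1% BSA, then washed, lysed and gamma counted. Nonspecific binding defined with 10^-6 M NDP-MSH. Duplicates, ≥2 independent experiments.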

[18] = biological target: Melanocortin receptor 3 (Mus musculus) (UniProt P33033); experiment: Displacement of 125I-NDP-MSH from mouse MC3R expressed in HEK293 cells incubated for 1 hr by gamma counting analysis relative to Ac-His-DPhe-Arg-Trp-NH2; assay type: cell-based; how it was run: as §5
[19] = biological target: Melanocortin receptor 4 (Mus musculus) (UniProt P56450); experiment: Displacement of 125I-NDP-MSH from mouse MC4R expressed in HEK293 cells incubated for 1 hr by gamma counting analysis relative to Ac-His-DPhe-Arg-Trp-NH2; assay type: cell-based; how it was run: as §4

Chain of Melanocortin receptor 4 (Mus musculus) (P56450 whole entry): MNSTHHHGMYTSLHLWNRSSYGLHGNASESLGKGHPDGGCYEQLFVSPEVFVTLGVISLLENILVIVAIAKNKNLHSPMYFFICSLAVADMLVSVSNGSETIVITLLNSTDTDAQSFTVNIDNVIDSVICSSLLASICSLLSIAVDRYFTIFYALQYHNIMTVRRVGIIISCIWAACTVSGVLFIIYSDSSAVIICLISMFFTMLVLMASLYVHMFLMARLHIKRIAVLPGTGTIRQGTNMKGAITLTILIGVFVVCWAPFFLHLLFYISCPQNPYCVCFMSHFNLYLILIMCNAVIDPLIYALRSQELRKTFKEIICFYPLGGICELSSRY
Chain of Melanocortin receptor 3 (Mus musculus) (P33033 whole entry): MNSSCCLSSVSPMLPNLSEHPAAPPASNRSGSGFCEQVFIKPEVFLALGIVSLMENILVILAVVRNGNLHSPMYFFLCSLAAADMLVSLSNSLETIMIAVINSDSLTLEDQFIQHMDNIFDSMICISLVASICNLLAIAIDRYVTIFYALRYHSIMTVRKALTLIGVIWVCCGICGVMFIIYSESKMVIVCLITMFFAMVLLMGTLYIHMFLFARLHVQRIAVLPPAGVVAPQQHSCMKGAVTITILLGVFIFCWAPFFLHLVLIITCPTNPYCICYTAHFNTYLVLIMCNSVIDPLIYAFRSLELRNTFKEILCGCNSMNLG
Chain of Melanocortin receptor 5 (Mus musculus) (P41149 whole entry): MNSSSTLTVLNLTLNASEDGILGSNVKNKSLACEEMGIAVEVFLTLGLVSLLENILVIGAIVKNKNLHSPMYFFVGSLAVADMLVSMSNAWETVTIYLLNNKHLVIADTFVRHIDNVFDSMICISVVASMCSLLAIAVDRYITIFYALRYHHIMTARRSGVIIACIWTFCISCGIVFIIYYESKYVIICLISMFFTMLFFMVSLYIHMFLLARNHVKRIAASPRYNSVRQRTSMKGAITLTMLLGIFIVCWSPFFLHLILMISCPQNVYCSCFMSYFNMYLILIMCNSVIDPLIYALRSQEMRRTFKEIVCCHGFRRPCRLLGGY
Chain of Melanocyte-stimulating hormone receptor (Mus musculus) (Q01727 whole entry, looked up): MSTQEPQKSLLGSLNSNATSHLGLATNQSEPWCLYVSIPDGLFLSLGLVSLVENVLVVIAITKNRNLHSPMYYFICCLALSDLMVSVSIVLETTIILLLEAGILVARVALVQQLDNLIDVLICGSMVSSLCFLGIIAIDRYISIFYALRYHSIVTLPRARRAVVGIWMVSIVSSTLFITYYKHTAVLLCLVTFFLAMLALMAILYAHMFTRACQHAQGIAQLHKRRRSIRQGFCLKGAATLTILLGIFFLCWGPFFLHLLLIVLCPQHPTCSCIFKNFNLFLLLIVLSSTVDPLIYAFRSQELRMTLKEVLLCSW

## CC(=O)N[C@@H](Cc1cnc[nH]1)C(=O)N[C@H](Cc1ccccc1)C(=O)N[C@@H](CCCNC(=N)N)C(=O)N[C@@H](Cc1c[nH]c2ccccc12)C(=O)NCCCOCCOCCOCCCNC(=O)COCC(=O)N[C@@H](Cc1cnc[nH]1)C(=O)N[C@H](Cc1ccccc1)C(=O)N[C@@H](CCCNC(=N)N)C(=O)N[C@@H](Cc1c[nH]c2ccccc12)C(N)=O
Mus musculus [1]
  Activity: Non-toxic
Mus musculus [2]
  Activity: inactive
Mus musculus [3]
  Activity: Non-toxic
Mus musculus [4]
  Activity: Dose-dependent effect
Mus musculus [5]
  Activity: Active
Mus musculus [6]
  Activity: inactive
Mus musculus [7]
  Activity: Active
Mus musculus [8]
  Activity: Non-toxic
Mus musculus [9]
  Activity: inactive

## CC(=O)N[C@H](Cc1cnc[nH]1)C(=O)N[C@H](Cc1ccccc1)C(=O)N[C@@H](CCCNC(=N)N)C(=O)N[C@H](Cc1c[nH]c2ccccc12)C(=O)N1CCC[C@@H]1C(=O)NCC(=O)N1CCC[C@@H]1C(=O)NCC(=O)N1CCC[C@@H]1C(=O)NCC(=O)N1CCC[C@@H]1C(=O)NCC(=O)N1CCC[C@@H]1C(=O)NCC(=O)N1CCC[C@H]1C(=O)NCC(=O)N[C@@H](Cc1cnc[nH]1)C(=O)N[C@H](Cc1ccccc1)C(=O)N[C@@H](CCCNC(=N)N)C(=O)N[C@@H](Cc1c[nH]c2ccccc12)C(N)=O
[10]
  Ratio EC50: 3

## CC(=O)N[C@@H](Cc1c[nH]cn1)C(=O)N[C@H](Cc1ccc2ccccc2c1)C(=O)N[C@@H](CCCN=C(N)N)C(=O)N[C@@H](Cc1c[nH]c2ccccc12)C(N)=O
[11]
  Activity: 45%
[12]
  Activity: 75%

## CC(=O)N[C@@H](Cc1cnc[nH]1)C(=O)N[C@H](Cc1ccc2ccccc2c1)C(=O)N[C@@H](CCCNC(=N)N)C(=O)N[C@@H](Cc1c[nH]c2ccccc12)C(=O)NCCCOCCOCCOCCCNC(=O)COCC(N)=O
[11]
  Activity: 40%
[13]
  Activity: 20%
[14]
  Ratio IC50: 2

## N=C(N)NCCC[C@H](NC(=O)[C@@H](Cc1ccccc1)NC(=O)[C@H](Cc1cnc[nH]1)NC(=O)CNC(=O)[C@@H]1CCCN1C(=O)CNC(=O)[C@@H]1CCCN1C(=O)CNC(=O)[C@@H]1CCCN1C(=O)CNC(=O)[C@@H]1CCCN1C(=O)CNC(=O)[C@@H]1CCCN1C(=O)CNC(=O)[C@@H]1CCCN1)C(=O)N[C@@H](Cc1c[nH]c2ccccc12)C(N)=O (H-PGPGPGPGPGPGH[dF]RW-NH2)
[15]
  Ratio EC50: 2
[10]
  Ratio EC50: 0.9

## CC(=O)N[C@H](Cc1cnc[nH]1)C(=O)N[C@H](Cc1ccccc1)C(=O)N[C@@H](CCCNC(=N)N)C(=O)N[C@H](Cc1c[nH]c2ccccc12)C(=O)N1CCC[C@@H]1C(=O)NCC(=O)N1CCC[C@@H]1C(=O)NCC(=O)N1CCC[C@@H]1C(=O)NCC(=O)N1CCC[C@@H]1C(=O)NCC(=O)N1CCC[C@@H]1C(=O)NCC(=O)N1CCC[C@H]1C(=O)NCC(N)=O
[16]
  Ratio EC50: 0.2
[17]
  inhibition: 85%
[10]
  Ratio EC50: 2

## N=C(N)NCCC[C@H](NC(=O)[C@@H](Cc1ccc2ccccc2c1)NC(=O)[C@H](Cc1cnc[nH]1)NC(=O)COCC(=O)NCCCOCCOCCOCCCN)C(=O)N[C@@H](Cc1c[nH]c2ccccc12)C(N)=O
[18]
  Ratio IC50: 1
[13]
  Activity: 40%
[14]
  Ratio IC50: 1

## CC(=O)N[C@@H](Cc1cnc[nH]1)C(=O)N[C@H](Cc1ccccc1)C(=O)N[C@@H](CCCNC(=N)N)C(=O)N[C@@H](Cc1c[nH]c2ccccc12)C(=O)NCCCOCCOCCOCCCNC(=O)COCC(N)=O
[18]
  Ratio IC50: 6
[14]
  Ratio IC50: 2

## N=C(N)NCCC[C@H](NC(=O)[C@@H](Cc1ccccc1)NC(=O)[C@H](Cc1cnc[nH]1)NC(=O)COCC(=O)NCCCOCCOCCOCCCN)C(=O)N[C@@H](Cc1c[nH]c2ccccc12)C(N)=O
[16]
  Ratio EC50: 0.7
[15]
  Ratio EC50: 2
[17]
  inhibition: 78%
[10]
  Ratio EC50: 0.6

## CC(=O)N[C@@H](Cc1cnc[nH]1)C(=O)N[C@H](Cc1ccc2ccccc2c1)C(=O)N[C@@H](CCCNC(=N)N)C(=O)N[C@@H](Cc1c[nH]c2ccccc12)C(=O)NCCCOCCOCCOCCCNC(=O)COCC(=O)N[C@@H](Cc1cnc[nH]1)C(=O)N[C@H](Cc1ccc2ccccc2c1)C(=O)N[C@@H](CCCNC(=N)N)C(=O)N[C@@H](Cc1c[nH]c2ccccc12)C(N)=O
[18]
  Ratio IC50: 4
[19]
  Ratio IC50: 2
[11]
  Activity: 80%
[13]
  Activity: 85%

## CC(=O)N[C@@H](Cc1cnc[nH]1)C(=O)N[C@H](Cc1ccccc1)C(=O)N[C@@H](CCCNC(=N)N)C(=O)N[C@@H](Cc1c[nH]c2ccccc12)C(N)=O
[17]
  inhibition: 60%
